This is one part of a sample in which hits are shown more often than they occur.
PTK2B oligo ant = blocks oligomerization of human Pyk2 in cells. Q14289. Q293 cells, Pyk2 FERM NanoBiT luminescence; active compounds read low. z-score (the deposit names both 25 µM and 10 µM). hit rate 0.83% among 99,000. AID 1347419;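 active means Z-score of -3 or lower, scaled per plate to the spread of control and sample wells; inactive means z-score above -3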;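 further: negative z-score means lost luminescence so less FERM oligomerization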
Target sequence (Q14289 whole entry, looked up): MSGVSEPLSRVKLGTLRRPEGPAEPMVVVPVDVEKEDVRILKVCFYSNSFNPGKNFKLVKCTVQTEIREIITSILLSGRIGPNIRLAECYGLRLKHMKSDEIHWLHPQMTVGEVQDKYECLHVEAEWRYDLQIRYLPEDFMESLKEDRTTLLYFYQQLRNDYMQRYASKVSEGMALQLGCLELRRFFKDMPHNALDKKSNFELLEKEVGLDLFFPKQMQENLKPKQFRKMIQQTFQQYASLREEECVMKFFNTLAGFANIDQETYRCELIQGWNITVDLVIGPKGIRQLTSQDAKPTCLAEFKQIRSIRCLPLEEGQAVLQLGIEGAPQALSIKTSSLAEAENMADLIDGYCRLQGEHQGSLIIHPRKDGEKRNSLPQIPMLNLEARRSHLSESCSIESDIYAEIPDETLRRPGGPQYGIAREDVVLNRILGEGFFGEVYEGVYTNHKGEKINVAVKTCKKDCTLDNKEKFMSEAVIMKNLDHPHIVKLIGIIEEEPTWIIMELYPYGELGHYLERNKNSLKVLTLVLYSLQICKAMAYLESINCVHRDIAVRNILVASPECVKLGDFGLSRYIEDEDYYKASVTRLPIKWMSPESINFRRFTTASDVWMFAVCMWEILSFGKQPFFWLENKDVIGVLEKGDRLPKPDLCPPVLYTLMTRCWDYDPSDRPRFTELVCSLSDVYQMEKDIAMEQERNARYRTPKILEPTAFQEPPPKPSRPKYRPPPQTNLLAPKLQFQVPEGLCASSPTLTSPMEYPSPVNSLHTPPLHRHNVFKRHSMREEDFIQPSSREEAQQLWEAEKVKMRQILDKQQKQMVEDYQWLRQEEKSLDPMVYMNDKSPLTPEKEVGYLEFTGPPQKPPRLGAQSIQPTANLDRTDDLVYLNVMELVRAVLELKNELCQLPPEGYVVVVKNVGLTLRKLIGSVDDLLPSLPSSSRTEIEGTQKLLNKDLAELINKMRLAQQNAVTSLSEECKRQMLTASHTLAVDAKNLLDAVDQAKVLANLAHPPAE
HCT116 PTEN-null = PTEN-deleted cell growth suppression; viability, % at 10 µM; AID 827; hit rate 1.2% among 140,000; HCT116 PTEN-null viability, CellTiter-Glo, 60 h; active compounds read low;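 active means viability at or below a set limit, 4 SD under the median of all tested compounds, cut at about 3.7% in these data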;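 further: PTEN knockout HCT116 line with beta catenin targeted HCT116 as companion control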
HUVEC prolif 384 = human endothelial cell proliferation inhibition. hit rate 1.1% among 86,000. HUVEC proliferation, CellTiter-Glo luminescence, 72 h; active compounds read low. viability, % at 10 µM (by protocol);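 active means viability at or below 30%; inactive means viability above 30%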;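 further: 100% = median luminescence of DMSO-only cell control wells on each plate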
bCat KO growth = beta-catenin-lacking colon tumor cell growth suppression. hit rate 1.5% among 140,000. viability, % at 10 µM. HCT116 beta-catenin knockout viability, CellTiter-Glo, 60 h; active compounds read low;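 active means viability at or under a set limit, the compound median less 4 SD, cut at about 6% in these data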;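 further: 0% = Hyamine 1622 control at 20 µM and 100% = untreated cell control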
Fibroblast inh = blocks proliferation of human lung fibroblasts; LL 47 human lung fibroblast viability, ATP luminescence; active compounds read low; viability, % at 10 µM; hit rate 1.1% among 85,000; AID 719;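 active means viability at or below 50% in the single dose screen; inactive means viability above 50%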;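 further: compound exposure lasted 72 h before the ATP readout; 100% = median luminescence of untreated cell-only wells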
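material = human LL 47 lung fibroblast cells | dosing = compounds added from tenfold dosing solution, 0.1% DMSO final | timing = overnight cell rest, 72 h compound treatment at 37 °C | measured by = CellTiter-Glo luminescence measuring cellular ATP | evaluation = % viability versus median cells-only luminescence | control set = cell-only wells, no compound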
H69AR inhibit = growth inhibitors of human H69AR lung tumor cells; H69AR lung tumor viability, ATP luminescence, 72 h; active compounds read low; viability, % at 10 µM; hit rate 6% among 85,000;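 active means viability at or below 40%; inactive means viability above 40%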;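 further: multidrug resistant small cell line overexpressing MRP-1 efflux transporter; 100% = mean luminescence of untreated control wells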
* = called active by the depositor; . = not tested or not shown.

SMILES	PTK2B oligo ant	HCT116 PTEN-null	HUVEC prolif 384	bCat KO growth	Fibroblast inh	H69AR inhibit
CCN(C(=O)c1coc(=O)c(Br)c1)c1ccc2c(c1)OCO2	1.07	84.9	76.7	83.2	92.0	2.0*
Cc1ccc(-n2c(O)c(C=Nc3ccc4c(c3)OCO4)c3ccccc3c2=O)cc1C	-0.55	2.4*	.	2.0*	.	.
COc1cccc(/C(O)=C/c2nc3ccc(C(=O)NCCc4ccc(Cl)cc4)cc3[nH]c2=O)c1	.	1.2*	.	1.5*	.	.
O=C1CC(=C2c3ccccc3-c3ccccc32)C(=O)N1CCCCN1CCN(c2ccccc2)CC1	-0.03	64.6	79.3	60.4	96.0	53.2
C=CCn1c(=O)c2ccccc2n2c(SCC(N)=O)nnc12	0.58	103.1	91.9	92.2	100.1	97.9
COc1cccc(C(=O)N(Cc2cc3cc(C)ccc3[nH]c2=O)CC2CCCO2)c1 (stereo unspecified)	-0.13	94.2	97.5	102.4	99.0	87.0
Nc1ccc(C(=O)N2CCCC2)cc1	0.77	102.5	105.6	87.2	106.4	97.1
Cc1ccc(OCC(=O)Nc2ccc(C)c(S(=O)(=O)N3CCCCC3)c2)c([N+](=O)[O-])n1	.	72.8	.	82.9	.	.
C/C(=N\O)c1ccc2c3ccccc3n(C)c2c1	-0.7	88.4	24.4*	83.9	95.5	94.9
CSc1nc2c(cnn2-c2ccc(C)c(C)c2)c(=O)[nH]1	.	5.1	38.5	18.6	99.8	20.0*
CCOC(=O)c1c(C)[nH]c(C2=NNC(=Nc3cccc(Cl)c3)SC2)c1C	.	2.1*	.	2.8*	.	.
CC(C)(C)c1nnc2sc(SCC(=O)N3CCCc4ccccc43)nn2c1=O	-1.04	62.9	67.8	60.7	77.6	16.9*
c1cncc(-c2nc(NCC3COc4ccccc4O3)c3ccccc3n2)c1 (stereo unspecified)	-3.8*	26.2	57.1	38.7	87.0	15.8*
Cc1ccc(-n2[nH]c(C)c(/C=C3/C=Nc4ccccc43)c2=O)cc1C	-0.28	82.8	62.6	80.8	99.2	65.3
CCn1c(=NC(=O)CSC(C)=O)sc2cc(F)ccc21	-0.47	94.8	52.6	95.7	97.4	27.6*
COc1ccccc1-c1nnc(SCC(=O)c2ccc(C3CCCCC3)cc2)n1Cc1ccco1	-0.3	59.7	54.3	81.5	97.2	89.2
Cc1cccc(-n2nnc(C(=O)NC3CCCc4ccccc43)c2N)c1 (stereo unspecified)	-0.56	57.0	67.1	64.2	93.5	19.2*
Cc1c(C2Nc3ccccc3NC3=C2C(=O)CC(C)(C)C3)cnn1C (stereo unspecified)	0.76	91.5	96.1	87.6	99.1	100.9
CC(C)=NOCc1ccc(-c2cn([C@@H]3COC[C@H]3O)nn2)cc1	.	96.7	.	79.7	.	.
COc1ccccc1C(=O)N1CCN(c2cccc(Cl)c2)CC1	-0.39	12.3	50.3	11.3	46.4*	58.4
O=C1c2ccccc2C(=O)c2c1oc(C(F)(F)F)c2C(=O)c1ccccc1	-2.93	1.8*	3.5*	2.0*	3.1*	0.7*
CC1=C(C(=O)N2CCOCC2)C(c2ccc(Cl)cc2)NC(=S)N1 (stereo unspecified)	.	99.4	.	92.1	.	.
O=C(/C=C/c1ccccc1)c1ccc2c(c1)OCCCCO2	-0.9	4.7	.	3.5*	.	.
CCOC(=O)c1cc2sccc2n1CC(=O)N1CCc2ccccc21	-3.5*	91.6	79.2	86.6	88.6	72.0
O=C(Nc1ccc(-c2noc(CCc3ccccc3)n2)cc1)c1cccnc1	-3.26*	85.5	67.9	77.9	86.8	5.5*
SMILES	PTK2B oligo ant	HCT116 PTEN-null	HUVEC prolif 384	bCat KO growth	Fibroblast inh	H69AR inhibit
CC(NC(=O)CCSc1nc(-c2ccc3c(c2)OCO3)cc(C(F)(F)F)n1)c1ccccc1 (stereo unspecified)	0.05	62.5	71.9	68.2	106.5	42.0
O=C(Nc1cccc(Cl)c1Cl)c1cc(S(=O)(=O)NCCc2ccccc2)ccc1F	.	92.6	.	92.9	.	.
CCCCOP(=O)(OCCCC)C1(NS(=O)(=O)c2ccccc2)C=CC(=O)c2ccccc21 (stereo unspecified)	-2.34	67.3	34.2	87.3	86.2	12.0*
Cc1ccc(-c2ccc(/C=N/N3C(=O)C4C5C=CC(CC5)C4C3=O)o2)c([N+](=O)[O-])c1 (stereo unspecified)	-0.2	95.9	85.4	92.3	105.3	82.2
Cc1csc(NC(=O)CSc2nnc(-c3ccc(S(=O)(=O)N4CCCC4)cc3)o2)n1	0.06	73.3	113.0	72.2	95.8	33.8*
C=CCN1C(=O)CSc2ccc(C(=O)N3CCC(C)CC3)cc21	-0.18	102.9	94.8	96.1	102.5	86.1
Cc1c(Cc2ccc3c(c2)OCO3)sc(NC(=O)C(C)(C)C)c1C#N	.	40.3	84.5	46.9	83.6	38.3*

Screens: PubChem BioAssay, several laboratories
